Data from ChEMBL document CHEMBL1129597, “2-[2'-(Dimethylamino)ethyl]-1,2-dihydro- 3H-dibenz[de,h]isoquinoline-1,3-diones with substituents at positions 4, 8, 9, 10, and 11. Synthesis, antitumor activity, and quantitative structure-activity relationships” (J Med Chem, 1996).

Key:
[1] = system: MCF7; experiment: Antitumor activity against human mammary carcinoma sensitive […] breast cell line.; type: functional, cell-based
[2] = system: WiDr; experiment: Compound was tested for antitumor activity against The compound tested for activity against Human colon carcinoma, Multi Drug resistant(MDR) WiDr - cell line.; type: functional, cell-based
[3] = system: L1210; experiment: Antitumor activity against sensitive L1210 murine leukemia cell lines.; type: functional, cell-based; details: Mus musculus
Procedure, shortened: (§1)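 Murine L1210 leukemia cells, sensitive or MDR subline, in culture. Continuous drug exposure during MTT assay. Five concentrations per analogue, six determinations per concentration. The IC50 was derived.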

[4] = system: WiDr (Homo sapiens); experiment: Compound was tested for antitumor activity against The compound tested for activity against Human colon carcinoma sensitive WiDr cell line.
[5] = system: L1210; experiment: Compound was tested for antitumor activity against Murine leukemia cell line (L1210).; type: functional, cell-based; details: Mus musculus; procedure, shortened: as §1
[6] = system: MCF7; experiment: Compound was tested for antitumor activity against Human mammary carcinoma Doxorubicin resistant […] breast cell line.; type: functional, cell-based
[7] = system: OVCAR-3; experiment: Compound was tested for antitumor activity against. Human ovarian (OVCAR-3) cell lines.; type: functional, cell-based
[8] = The quotient of the IC50 in the myocytes divided by the mean IC50 in the three cell lines; type: functional
Procedure, shortened: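 Calculated index: the myocyte IC50 divided by the mean IC50 across three tumor lines (sensitive L1210, melanoma UACC375, ovarian OVCAR3).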

[9] = system: A549; experiment: Activity against A549 cancer cell line.; type: functional, cell-based; details: Homo sapiens
[10] = species on record: Rattus norvegicus; experiment: Cardiotoxicity measured by the ATP/protein ratio compared with untreated controls using neonatal rat heart myocyte assay.; type: functional
Procedure, shortened: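 Neonatal rat heart myocytes exposed to drug for 1 h. The ATP/protein ratio was measured versus untreated control myocytes. IC50 is the concentration reducing this ratio to 50% of control.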

[11] = system: MCF7; experiment: Antitumor activity against human mammary carcinoma mitoxantrone-resistant […] breast cell line.; type: functional, cell-based
[12] = system: UACC-375; experiment: Antitumor activity against human melanoma UACC375 cell line.; type: functional, cell-based
Procedure, shortened: (§2)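 Cultured human tumor cells (melanoma UACC375, ovarian OVCAR3) under continuous drug exposure. Growth was read by sulforhodamine or MTT assay. Five concentrations per analogue, six determinations per concentration. IC50 values were derived from these.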

[13] = system: MCF7; experiment: Antitumor activity against human mammary carcinoma doxorubicin-resistant […] breast cell line.; type: functional, cell-based
[14] = system: WiDr; experiment: Activity against human colon carcinoma multi drug resistant (MDR)-WiDr cell line.; type: functional, cell-based
[15] = system: OVCAR-3; experiment: Antitumor activity against human ovarian OVCAR-3 cell lines.; type: functional, cell-based; procedure, shortened: as §2
[16] = system: L1210; experiment: Antitumor activity against murine leukemia L1210 cell line.; type: functional, cell-based; details: Mus musculus; procedure, shortened: as §1
[17] = system: WiDr; experiment: Activity against human colon carcinoma sensitive WiDr cell line.; type: functional, cell-based
[18] = Percent increase in life span when given at a dose in P388 leukemia cells of mice; type: functional
Procedure, shortened: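 P388 leukemia in mice, standard NCI protocol: 10^6 leukemia cells given ip; compound given ip in equal doses on days 1, 5 and 9. Highest dose used was 10% below the LD10 for acute toxicity in that mouse species. %ILS = 100 × (treated life span − control life span)/control life span, reported at the highest nontoxic dose.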

## CN(C)CCN1C(=O)c2c(Cl)ccc3cc4ccccc4c(c23)C1=O
[1]
  IC50: 50 nM
[2]
  IC50: 190 nM
[3]
  IC50: 10 nM
[4]
  IC50: 90 nM
[5]
  IC50: 15 nM
[6]
  IC50: 85 nM
[7]
  IC50: 180 nM
[8]
  Toxicity ratio: 5.2
[9]
  IC50: 12 nM
[10]
  IC50: 900 nM
[11]
  IC50: 60 nM
[12]
  IC50: 332 nM

## CN(C)CCN1C(=O)c2cccc3cc4ccc(O)cc4c(c23)C1=O
[1]
  IC50: 5.8 nM
[3]
  IC50: 189 nM
[13]
  IC50: 35 nM
[14]
  IC50: 240 nM
[15]
  IC50: 2130 nM
[8]
  Toxicity ratio: >23
[9]
  IC50: 1.7 nM
[10]
  IC50: > 27000 nM
[11]
  IC50: 17 nM
[16]
  IC50: 540 nM
[12]
  IC50: 1220 nM
[17]
  IC50: 17 nM

## CN(C)CCN1C(=O)c2cccc3cc4c(O)cccc4c(c23)C1=O
[1]
  IC50: 83 nM
[3]
  IC50: 108 nM
[13]
  IC50: 230 nM
[14]
  IC50: 900 nM
[15]
  IC50: 216 nM
[8]
  Toxicity ratio: 15
[9]
  IC50: 60 nM
[10]
  IC50: 2950 nM
[11]
  IC50: 120 nM
[16]
  IC50: 67 nM
[12]
  IC50: 270 nM
[17]
  IC50: 130 nM

## CN(C)CCN1C(=O)c2cccc3cc4ccc(F)cc4c(c23)C1=O
[1]
  IC50: 15 nM
[3]
  IC50: 8.1 nM
[13]
  IC50: 25 nM
[14]
  IC50: 13 nM
[15]
  IC50: 6.7 nM
[8]
  Toxicity ratio: 45.6
[9]
  IC50: 4.8 nM
[10]
  IC50: 456 nM
[11]
  IC50: 12 nM
[12]
  IC50: 16 nM
[17]
  IC50: 17 nM

## CN(C)CCN1C(=O)c2cccc3cc4ccc(C#N)cc4c(c23)C1=O
[1]
  IC50: 13 nM
[3]
  IC50: 15 nM
[13]
  IC50: 20 nM
[14]
  IC50: 16 nM
[15]
  IC50: 12 nM
[8]
  Toxicity ratio: 9
[9]
  IC50: 2.2 nM
[10]
  IC50: 105 nM
[11]
  IC50: 12 nM
[16]
  IC50: 13 nM
[12]
  IC50: 10 nM
[17]
  IC50: 11 nM

## CN(C)CCN1C(=O)c2cccc3cc4ccc(-c5ccccc5)cc4c(c23)C1=O
[1]
  IC50: 70 nM
[3]
  IC50: 70 nM
[13]
  IC50: 190 nM
[14]
  IC50: 320 nM
[15]
  IC50: 348 nM
[9]
  IC50: 120 nM
[11]
  IC50: 33 nM
[16]
  IC50: 128 nM
[12]
  IC50: 1860 nM
[17]
  IC50: 180 nM

## CN(C)CCN1C(=O)c2cccc3cc4cccc(Cl)c4c(c23)C1=O
[1]
  IC50: 340 nM
[3]
  IC50: 1780 nM
[13]
  IC50: 710 nM
[14]
  IC50: 1000 nM
[15]
  IC50: 9000 nM
[8]
  Toxicity ratio: 1.9
[9]
  IC50: 61 nM
[10]
  IC50: 8230 nM
[11]
  IC50: 120 nM
[16]
  IC50: 617 nM
[12]
  IC50: 2060 nM
[17]
  IC50: 390 nM

## CN(C)CCN1C(=O)c2cccc3cc4ccc(Cl)cc4c(c23)C1=O
[1]
  IC50: 58 nM
[3]
  IC50: 5.1 nM
[13]
  IC50: 8 nM
[14]
  IC50: 85 nM
[15]
  IC50: 64 nM
[8]
  Toxicity ratio: 18
[9]
  IC50: 8.2 nM
[10]
  IC50: 771 nM
[11]
  IC50: 48 nM
[16]
  IC50: 7.7 nM
[12]
  IC50: 64 nM
[17]
  IC50: 17 nM

## CN(C)CCN1C(=O)c2cccc3cc4cc(Cl)ccc4c(c23)C1=O
[1]
  IC50: 49 nM
[3]
  IC50: 7.7 nM
[13]
  IC50: 71 nM
[14]
  IC50: 140 nM
[15]
  IC50: 231 nM
[8]
  Toxicity ratio: 14
[9]
  IC50: 9.9 nM
[10]
  IC50: 1540 nM
[11]
  IC50: 68 nM
[16]
  IC50: 7.7 nM
[12]
  IC50: 90 nM
[17]
  IC50: 100 nM

## CN(C)CCN1C(=O)c2cccc3cc4ccc(I)cc4c(c23)C1=O
[1]
  IC50: 42 nM
[3]
  IC50: 312 nM
[13]
  IC50: 59 nM
[14]
  IC50: 130 nM
[15]
  IC50: 176 nM
[8]
  Toxicity ratio: 13
[9]
  IC50: 31 nM
[10]
  IC50: 4790 nM
[11]
  IC50: 49 nM
[16]
  IC50: 52 nM
[12]
  IC50: 624 nM
[17]
  IC50: 40 nM

## COc1cccc2c3c4c(cccc4cc12)C(=O)N(CCN(C)C)C3=O
[1]
  IC50: 120 nM
[3]
  IC50: 13 nM
[13]
  IC50: 67 nM
[14]
  IC50: 30 nM
[15]
  IC50: 52 nM
[8]
  Toxicity ratio: 21
[9]
  IC50: 4.8 nM
[10]
  IC50: 806 nM
[11]
  IC50: 5.4 nM
[16]
  IC50: 18 nM
[12]
  IC50: 52 nM
[17]
  IC50: 9 nM

## CC(=O)Nc1cccc2c3c4c(cccc4cc12)C(=O)N(CCN(C)C)C3=O
[18]
  ILS: 109%

## CN(C)CCNc1ccc2cc3ccccc3c3c2c1C(=O)N(CCN(C)C)C3=O
[1]
  IC50: 190 nM
[3]
  IC50: 210 nM
[13]
  IC50: 530 nM
[14]
  IC50: 680 nM
[15]
  IC50: 715 nM
[8]
  Toxicity ratio: 1.7
[9]
  IC50: 78 nM
[10]
  IC50: 734 nM
[11]
  IC50: 230 nM
[16]
  IC50: 245 nM
[12]
  IC50: 390 nM
[17]
  IC50: 400 nM
